Consider four compounds from ChEMBL document CHEMBL1125291, “New 8-(trifluoromethyl)-substituted quinolones. The benefits of the 8-fluoro group with reduced phototoxic risk” (1992).

The species named for test [1] is Mus musculus. As to the kind of experiment: Days of the first positive reaction in […] mice. In kind it is functional. The essentials:
(§1)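 Phototoxic skin reaction test in depilated female CD-1 mice. A single oral dose (gavage) or subcutaneous dose was given, followed 1 h later by 3 h of UVA exposure (320–400 nm). The regimen was repeated for up to 4 consecutive days, with initial doses of 30, 100 and 300 mg/kg. PTD50 was derived by the probit method. The first day of positive reaction and the no-effect dose were taken from the raw data.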

Test [2] relates to Streptococcus pyogenes. As to the kind of experiment: Minimum inhibitory concentration (MIC) against gram positive bacteria Streptococcus pyogenes C-203. In kind it is functional. As to conditions: Streptococcus pyogenes; read-out: MIC. The procedure, abridged: (§2)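 MICs were determined by standard broth microtitration against 11 Gram-positive and Gram-negative organisms, in µg/mL. Values come from duplicate or triplicate experiments and are accurate to ±50%.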

Test [3] deals with Streptococcus pyogenes. As to the kind of experiment: In vivo efficacy (s.c.) against Streptococcus pyogenes C-203 in mouse protection test. The format is functional. The following applies: Streptococcus pyogenes, sc; read-out: PD50. The procedure, abridged:
(§3)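 Acute lethal systemic infections in female Charles River CD-1 mice. A single dose was given at challenge, orally by gavage or by subcutaneous injection. PD50 (median protective dose, mg/kg) was determined.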

Test [4] concerns Pseudomonas aeruginosa. As to the kind of experiment: In vivo efficacy (orally) against Pseudomonas aeruginosa in mouse protection test. As to conditions: Pseudomonas aeruginosa, po; read-out: PD50. In kind it is functional. The procedure, abridged: as §3
The test system of test [5] is Escherichia coli. As to the kind of experiment: In vivo efficacy in mouse protection test in Escherichia coli Vogel dose administered orally by gavage. In kind it is functional. The following applies: Escherichia coli, po; read-out: PD50. The essentials: as §3
Test [6] relates to Streptococcus pneumoniae. As to the kind of experiment: In vivo efficacy (s.c.) against Streptococcus pneumoniae SV-1 in mouse protection test. In kind it is functional. As to conditions: Streptococcus pneumoniae, sc; read-out: PD50. The procedure, abridged: as §3
Test [7] deals with Streptococcus pneumoniae. As to the kind of experiment: In vivo efficacy (orally) against Streptococcus pneumoniae SV-1 in mouse protection test. The format is functional. As to conditions: Streptococcus pneumoniae, po; read-out: PD50. The essentials: as §3
For test [8], the system named is Streptococcus pyogenes. As to the kind of experiment: In vivo efficacy (orally) against Streptococcus pyogenes C-203 in mouse protection test. In kind it is functional. The following applies: Streptococcus pyogenes, po; read-out: PD50. The essentials: as §3
For another test, the system named is Enterobacter cloacae. As to the kind of experiment: Minimum inhibitory concentration (MIC) against gram negative bacteria Enterobacter cloacae MA-2646. In kind it is functional.
For test [9], the system named is Escherichia coli. As to the kind of experiment: In vivo efficacy in mouse protection test in Escherichia coli Vogel administered by subcutaneous injection. The format is functional. As to conditions: Escherichia coli, sc; read-out: PD50. The essentials:
as §3

A short description of test [10]: Minimum inhibitory concentration (MIC) against gram negative bacteria Prot. rettgeri M-1771. The format is functional, Providencia rettgeri. As to conditions: Providencia rettgeri; read-out: MIC. The procedure, abridged:
as §2

In another test the test system is Enterococcus faecalis. As to the kind of experiment: Minimum inhibitory concentration (MIC) against gram positive bacteria Streptococcus faecalis MGH-2. In kind it is functional. The following applies: Enterococcus faecalis; read-out: MIC. The procedure, abridged: as §2
Test [11] relates to Pseudomonas aeruginosa. As to the kind of experiment: Minimum inhibitory concentration (MIC) against gram negative bacteria Pseudomonas aeruginosa UI-18. The format is functional. The following applies: Pseudomonas aeruginosa; read-out: MIC. The procedure, abridged:
as §2

In test [12] the test system is Mus musculus. As to the kind of experiment: Maximum tolerance dose was measured for phototoxic skin reaction by po administration. The format is functional.
The species named for test [13] is Mus musculus. As to the kind of experiment: Dose which has no effect to induce phototoxic reaction in 50% of mice by probit method. The format is functional.
A further test has as its system Klebsiella pneumoniae. As to the kind of experiment: Minimum inhibitory concentration (MIC) against gram negative bacteria Klebsiella pneumoniae MGH-2. The format is functional. The following applies: Klebsiella pneumoniae; read-out: MIC. The essentials:
as §2

The species entered for test [14] is Mus musculus. As to the kind of experiment: Dose required to induce phototoxic reaction in 50% of mice by probit method at different dosage forms. The format is functional.
Test [15] has as its system Pseudomonas aeruginosa. As to the kind of experiment: In vivo efficacy (s.c.) against Pseudomonas aeruginosa in mouse protection test. In kind it is functional. As to conditions: Pseudomonas aeruginosa, sc; read-out: PD50. The essentials: as §3
Test [16] has as its system Staphylococcus aureus. As to the kind of experiment: Minimum inhibitory concentration (MIC) against gram positive bacteria Staphylococcus aureus H-228. The format is functional. The following applies: Staphylococcus aureus; read-out: MIC. The procedure, abridged: as §2
For test [17], the system named is Escherichia coli. As to the kind of experiment: Minimum inhibitory concentration (MIC) against gram negative bacteria Escherichia coli Vogel. The format is functional. The following applies: Escherichia coli; read-out: MIC. The procedure, abridged: as §2
The species named for test [18] is Mus musculus. As to the kind of experiment: Number of mice which show positive phototoxic reaction in 5 mice. In kind it is functional.
In test [19] the test system is Staphylococcus aureus. As to the kind of experiment: Minimum inhibitory concentration (MIC) against gram positive bacteria Staphylococcus aureus UC-76. As to conditions: Staphylococcus aureus; read-out: MIC. The format is functional. The procedure, abridged:
as §2

Test [20] has as its system Streptococcus pneumoniae. As to the kind of experiment: Minimum inhibitory concentration (MIC) against gram positive bacteria Streptococcus pneumoniae SV-1. The format is functional. The following applies: Streptococcus pneumoniae; read-out: MIC. The essentials: as §2
Test [21] deals with Escherichia coli. As to the kind of experiment: Minimum inhibitory concentration (MIC) against gram negative bacteria Escherichia coli H-560. In kind it is functional. As to conditions: Escherichia coli; read-out: MIC. The essentials:
as §2

Test [22] is filed under the species Mus musculus. As to the kind of experiment: Number of mice which show positive phototoxic reaction. In kind it is functional. The essentials:
as §1

As a reminder, the MIC is the lowest concentration found to suppress growth. The MTD is the highest dose tested that stayed within the study's limit of toxicity. High values mean a wide tolerated range, low ones a narrow tolerated range.

In brackets after ≈: the same amount, converted by molar mass. Bounds are passed on as bounds.

Turning to `CCNCC1CCN(c2c(F)cc3c(=O)c(C(=O)O)cn(C4CC4)c3c2C(F)(F)F)C1` (stereo unspecified), the “Day of first positve reaction” value in the test listed under Mus musculus [1] was found to be 0. In addition, the MIC came out at 0.05 µg/mL (≈ 0.113 µM) in the test with Streptococcus pyogenes [2]; 0.4 µg/mL (≈ 0.906 µM) against Enterobacter cloacae; 1.6 µg/mL (≈ 3.62 µM) in [10]; 0.1 µg/mL (≈ 0.227 µM) with Enterococcus faecalis; 6.3 µg/mL (≈ 14.3 µM) in the test on Pseudomonas aeruginosa [11]; 0.8 µg/mL (≈ 1.81 µM) in the test with Klebsiella pneumoniae. Also, the MIC in the test on Staphylococcus aureus [16] amounted to 0.05 µg/mL (≈ 0.113 µM); in the test with Escherichia coli [17], 0.4 µg/mL (≈ 0.906 µM); in the test on Staphylococcus aureus [19] it was 0.013 µg/mL (≈ 0.0295 µM); with Streptococcus pneumoniae [20] it was 0.05 µg/mL (≈ 0.113 µM); in the test with Escherichia coli [21], 0.2 µg/mL (≈ 0.453 µM). Further, the ED50 was determined as 1.1 mg/kg in the test on Streptococcus pyogenes [3]; 93 mg/kg in the test with Pseudomonas aeruginosa [4]; 5.3 mg/kg in the test on Escherichia coli [5]; 0.9 mg/kg in the test with Streptococcus pneumoniae [6]; 1.4 mg/kg in the test on Streptococcus pneumoniae [7]; 1.6 mg/kg in the test with Streptococcus pyogenes [8]. In addition, the results for the ED50 in the test with Escherichia coli [9] and in the test with Pseudomonas aeruginosa [15] were 1.7 mg/kg and 46 mg/kg, respectively. For the same compound, in the test on Mus musculus [12], the MTD was found to be 100 mg/kg. Besides, in the test filed under Mus musculus [13], the No effect dose stood at 100 mg/kg. Besides, in the test listed under Mus musculus [14], the PTD50 is >100 mg/kg. Besides, the “No. of pos rxns” value in the test filed under Mus musculus [18] worked out at 0.

Regarding `CCn1cc(C(=O)O)c(=O)c2cc(F)c(N3CCN(C)CC3)cc21` [PEFLOXACIN], the “Day of first positve reaction” value in the test filed under Mus musculus [1] was found to be 4. The MIC in the test with Streptococcus pyogenes [2] was 0.8 µg/mL (≈ 2.4 µM); in test [10], 0.05 µg/mL (≈ 0.15 µM); in the test with Enterococcus faecalis, 0.8 µg/mL (≈ 2.4 µM); with Pseudomonas aeruginosa [11], 0.4 µg/mL (≈ 1.2 µM); in the test with Klebsiella pneumoniae, 0.05 µg/mL (≈ 0.15 µM); with Staphylococcus aureus [16], 0.2 µg/mL (≈ 0.6 µM). In addition, the MIC worked out at 0.025 µg/mL (≈ 0.075 µM) with Escherichia coli [17], 0.1 µg/mL (≈ 0.3 µM) in the test on Staphylococcus aureus [19], 0.8 µg/mL (≈ 2.4 µM) in the test with Streptococcus pneumoniae [20] and 0.1 µg/mL (≈ 0.3 µM) in the test on Escherichia coli [21]. The ED50 was 94 mg/kg in the test on Streptococcus pyogenes [3]; 38 mg/kg with Pseudomonas aeruginosa [4]; 3 mg/kg with Escherichia coli [5]; 96 mg/kg in the test with Streptococcus pneumoniae [6]; > 200 mg/kg in the test on Streptococcus pneumoniae [7]; 110 mg/kg in the test with Streptococcus pyogenes [8]. The ED50 worked out at 2 mg/kg in the test with Escherichia coli [9] and 26 mg/kg with Pseudomonas aeruginosa [15]. For the same compound, the MTD in the test on Mus musculus [12] was 300 mg/kg. Moreover, in the test filed under Mus musculus [13], the No effect dose is >172 mg/kg. This compound returned a PTD50 in the test listed under Mus musculus [14] of 265 mg/kg. For the same compound, the “No. of pos rxns” value in the test listed under Mus musculus [18] amounted to 2.

For the compound `NC1CCN(c2c(F)cc3c(=O)c(C(=O)O)cn(C4CC4)c3c2C(F)(F)F)C1` (stereo unspecified), the “Day of first positve reaction” value in the test filed under Mus musculus [1] amounted to 0. For the same compound, the MIC turned out to be 0.4 µg/mL (≈ 1 µM) in the test on Streptococcus pyogenes [2]; 0.05 µg/mL (≈ 0.125 µM) against Enterobacter cloacae; 0.4 µg/mL (≈ 1 µM) in [10]; 0.4 µg/mL (≈ 1 µM) in the test on Enterococcus faecalis; 1.6 µg/mL (≈ 4.01 µM) in the test with Pseudomonas aeruginosa [11]; 0.2 µg/mL (≈ 0.501 µM) in the test on Klebsiella pneumoniae. Also, the MIC in the test with Staphylococcus aureus [16] was 0.1 µg/mL (≈ 0.25 µM); with Escherichia coli [17], 0.05 µg/mL (≈ 0.125 µM); in the test on Staphylococcus aureus [19], 0.05 µg/mL (≈ 0.125 µM); in the test with Streptococcus pneumoniae [20], 0.4 µg/mL (≈ 1 µM); in the test with Escherichia coli [21], 0.025 µg/mL (≈ 0.0626 µM). Moreover, the ED50 with Streptococcus pyogenes [3] was 26 mg/kg; with Pseudomonas aeruginosa [4] it was 53 mg/kg; in the test on Escherichia coli [5] it was 2.9 mg/kg; in the test with Streptococcus pneumoniae [6], 26 mg/kg; in the test with Streptococcus pneumoniae [7], 25 mg/kg; in the test on Streptococcus pyogenes [8], 32 mg/kg. Moreover, the ED50 in the test with Escherichia coli [9] was 1.4 mg/kg; in the test with Pseudomonas aeruginosa [15], 23 mg/kg. Also, the MTD in the test on Mus musculus [12] was 300 mg/kg. For the same compound, in the test filed under Mus musculus [13], the No effect dose was determined as 300 mg/kg. In the test listed under Mus musculus [14], the PTD50 is >300 mg/kg. Moreover, in the test listed under Mus musculus [18], the “No. of pos rxns” value turned out to be 0.

`NC1CCCN(c2cc3c(cc2F)c(=O)c(C(=O)O)cn3C2CC2)C1` (stereo unspecified): the “Day of first positve reaction” value in the test filed under Mus musculus [1] worked out at 0. Moreover, the minimum inhibitory concentration (MIC) came to 0.1 µg/mL (≈ 0.29 µM) in the test on Streptococcus pyogenes [2]; 0.1 µg/mL (≈ 0.29 µM) in the test with Enterobacter cloacae; 0.8 µg/mL (≈ 2.32 µM) in test [10]; 0.2 µg/mL (≈ 0.579 µM) in the test with Enterococcus faecalis; 0.8 µg/mL (≈ 2.32 µM) in the test with Pseudomonas aeruginosa [11]; 0.2 µg/mL (≈ 0.579 µM) in the test with Klebsiella pneumoniae. In addition, the MIC in the test with Staphylococcus aureus [16] was 0.8 µg/mL (≈ 2.32 µM); in the test on Escherichia coli [17] it was 0.1 µg/mL (≈ 0.29 µM); with Staphylococcus aureus [19], 0.05 µg/mL (≈ 0.145 µM); in the test on Streptococcus pneumoniae [20], 0.2 µg/mL (≈ 0.579 µM); with Escherichia coli [21] it was 0.1 µg/mL (≈ 0.29 µM). Besides, the ED50 in the test with Streptococcus pyogenes [3] was 8 mg/kg; in the test on Escherichia coli [5] it was 15 mg/kg; in the test with Streptococcus pyogenes [8], > 50 mg/kg; in the test on Escherichia coli [9], 1.4 mg/kg. This compound also yielded an MTD in the test on Mus musculus [12] of 100 mg/kg. Further, the No. of pos rxns in the test filed under Mus musculus [22] is 0. In the test filed under Mus musculus [13], this compound came in with a No effect dose of 100 mg/kg. Besides, the PTD50 in the test listed under Mus musculus [14] was >100 mg/kg.
